Only some compounds are listed: those with a hit (about 5.6% of all), similar ones and a draw of the others.
GRIN3A LBD mod: modulates the human NR3A ligand-binding domain; NR3A LBD differential scanning fluorimetry, Tm shift; 0% = protein alone, 100% = glycine-bound protein; Tm shift relative to glycine control, % at 25 µM; 2.5% of 340,000 active; AID 1259313;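 active = melting temperature shift of at least 10% of the positive control shift, at one fixed dose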
CHOP inh: blocks CHOP induction under ER stress; CHO-K1 CHOP-promoter luciferase, tunicamycin-induced, 15-18 h; inhibition, % at 10 µM; 3.8% of 220,000 active; AID 2732;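 active = compounds that reduced the stress-induced luciferase reporter signal by more than about 70% of percent inhibition, limit read from the data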;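 note: 0% = tunicamycin plus vehicle and 100% = wells without tunicamycin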
aDG glyco act: increases alpha dystroglycan glycosylation. Pro5-aDG cells, alpha-DG glycosylation AlphaScreen (IIH6); 0% Pro5, 100% B10-LARGE cell signal. activation, % at 10 µM. 0.22% of 360,000 active;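 active = activation of at least 8% versus controls, or a plate z-score of at least 8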;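 note: Pro5 are CHO cells carrying HIG-tagged alpha-DG that lacks glycosylation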
UPR CHOP act: activators of apoptotic arm of unfolded protein response (CHOP). 0.34% of 330,000 active. AID 449763. CHO-CHOP luciferase reporter, UPR activation, luminescence; percent of tunicamycin response over DMSO baseline. activation, % at 10 µM;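 active = at 10 µM dose, activation of 40% or more, normalized to positive control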;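 note: 100% = tunicamycin at 10 µg/mL and 0% = DMSO alone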
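Test system: CHO-CHOP cells, stable luciferase reporter of PERK-eIF2a-CHOP signalling | Quantity: 500 CHO-CHOP cells per well | Buffer or medium: F12 plus 10% serum | Compound dosing: 10 µM single point, 0.5% DMSO | Schedule: 6 h compound treatment, 37 °C | Signal: Luciferase luminescence | Control set: Tunicamycin high control, DMSO low control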
MPTP block: blocks calcium-induced mitochondrial swelling | isolated mouse mitochondria, Ca2+ swelling absorbance, 30 min | inhibition, % at 10 µM | 1.4% of 360,000 active | AID 602449;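 active = inhibition of 50% or more, scaled per plate between neutral and stimulator controls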;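 note: 0% = DMSO wells given calcium and 100% = 1 mM EGTA wells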
XBP1 UPR activ: adaptive UPR (XBP1) activation; CHO-XBP1 luciferase reporter, IRE1-XBP1 UPR activation, luminescence; percent of tunicamycin response, DMSO as zero; activation, % at 20 µM; 0.33% of 330,000 active; AID 463104;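 active = versus positive control, 20 µM dose yields 30% or more activation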;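 note: 100% = tunicamycin at 10 µg/mL and 0% = DMSO only wells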
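incubation = overnight seeding at 37 °C, 6 h compound treatment at 37 °C | assay system = CHO-XBP1 cells stably carrying IRE1-XBP1-driven luciferase reporter | input = 1000 cells per well | detection = luciferase luminescence | dosing = single point, 20 µM final compound, 1% DMSO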
The depositor's hits bear a star; x = not tested or not shown.

SMILES	GRIN3A LBD mod	CHOP inh	aDG glyco act	UPR CHOP act	MPTP block	XBP1 UPR activ
Cc1cc(-c2cccs2)c2c(N)c(C(=O)c3ccc4c(c3)OCO4)sc2n1	21*	31	1	1	0	0
Cc1cc(N)ncc1[N+](=O)[O-]	-1	x	0	x	0	x
Cc1ccc([C@H]2C[C@H](n3cc(C4CC4)nn3)[C@@H](O)CN2C(=O)c2cccs2)cc1	x	x	0	x	-1	x
COc1cc(NS(=O)(=O)c2ccc(NC(=S)Nc3ccccc3)cc2)nc(OC)n1	-2	x	0	-1	-1	-2
O=c1[nH]c(/C=C/c2ccccc2[N+](=O)[O-])nc2ccccc12	4	82*	0	9	0	3
COc1ccc(-c2sc3ccccc3c2-c2ccc(O)cc2)cc1	14*	x	0	3	2	5
O=C(O)c1ccc(/C=N/Nc2nnnn2-c2ccccc2)cc1	10*	-19	0	3	10	1
N#Cc1c(SCC(=O)Nc2cccc(C(F)(F)F)c2)sc2c(O)cc(=O)[nH]c12	10*	x	0	-1	2	-5
CC(=O)Nc1ccc(NC(=O)Nc2cc(C)cc(C)c2)cc1	29*	14	0	4	1	-3
CCOC(=O)c1ccc(NC(=O)c2nc[nH]c2C(=O)NC2CCN(C(=O)OC(C)(C)C)CC2)cc1	3	85*	0	3	0	1
CSc1nc(N)nc(SCC(=O)CC(=O)OC(C)C)c1C#N	0	8	0	0	7	2
CC(=O)NC(CC(C)C)C(=O)NC(Cc1ccccc1)C(=O)CCl (centres undefined)	17*	x	0	x	0	x
O=C(CCCNC(=O)/C(=C/c1ccc(Br)cc1)NC(=O)c1ccccc1)OCc1ccccc1	-11	26	0	0	5	-1
O=C(Nc1ccc(N2C(=O)C3C4C=CC(C4)C3C2=O)cc1)Nc1nnc(C(F)(F)F)s1 (centres undefined)	20*	61	0	3	0	3
COc1cccc(NC(=O)c2ccc3c(c2)OCCO3)c1	12*	x	0	-3	0	-12
CC(C)(C)NC(=O)C(c1ccncc1)N(C(=O)c1csnn1)c1cccc2ccccc12 (centres undefined)	2	13	0	-2	0	-5
O=C(COC(=O)/C=C/c1ccccc1Cl)NCCNC(=O)COC(=O)/C=C/c1ccccc1Cl	-1	x	1	2	2	-2
COc1cccc(CNc2ncc(Br)cc2Br)c1O	-8	81*	0	5	2	5
COc1cccc(N(C(=O)c2csnn2)C(C(=O)NC2CCCC2)c2ccccc2)c1 (centres undefined)	1	x	0	0	3	2
Cc1occc1C(=O)Nc1ccc(OCc2ccccc2)cc1	26*	26	0	2	-2	-1
O=C(CCN1C(=O)/C(=C/c2cccs2)SC1=S)Nc1ccc(O)cc1	22*	x	0	0	3	0
N=S(=O)(O)Cc1noc2ccccc12	x	4	x	x	x	x
COC(=O)c1cc(=O)n(CCc2ccccc2)c(=Nc2ccc(F)cc2)s1	2	5	0	6	-1	5
CCNC(=S)N(Cc1ccc2c(c1)OCO2)C1CC(=O)N(c2ccc(F)cc2)C1=O (centres undefined)	-1	73*	0	-1	-1	-4
NS(=O)(=O)c1ccc(N/N=C/c2ccncc2)cc1	-35	x	0	1	1	1
SMILES	GRIN3A LBD mod	CHOP inh	aDG glyco act	UPR CHOP act	MPTP block	XBP1 UPR activ
Cc1ccsc1CNC(=O)C1(C)CCN1C(=O)C(C)C (centres undefined)	x	x	0	x	-1	x
O=C(Nc1ccc(C(=O)N2CCCC2)cc1)c1cc(F)c(F)cc1Cl	x	x	0	x	1	x
N#Cc1cccc(S(=O)(=O)NCCOc2ccccc2F)c1	2	x	0	-3	-2	-2
CCOc1ccccc1N1CC(C(=O)N(Cc2nnc(-c3ccccc3Cl)o2)C2CC2)CC1=O (centres undefined)	0	x	0	-1	-1	-4
Cc1cccc(C(=O)Oc2ccc(/C=N/NC(=O)c3cc(O)cc(O)c3)cc2)c1	14*	x	0	6	0	-4
CCN(CC)S(=O)(=O)c1ccc(C)c(NC(=O)CNc2cccc(S(=O)(=O)N3CCOCC3)c2)c1	1	x	0	2	0	1
COc1cc(C(=O)NCC(=O)N/N=C/c2ccc(-c3ccc([N+](=O)[O-])cc3)o2)cc(OC)c1OC	14*	x	0	0	-2	6
O=C(NN1c2ccccc2CCc2ccccc21)c1ccccc1Br	-1	76*	0	3	0	0
O=C(NCc1ccco1)/C(=C/c1ccc(C(F)(F)F)cc1)c1nc2ccccc2[nH]1	-3	89*	0	8	0	4
Brc1ccc(-c2csc3ncnc(-n4nnc5ccccc54)c23)cc1	0	31	0	1	3	2
CNC(=O)CN1C(=O)C2C3C=CC(C3)C2C1=O (centres undefined)	-3	78*	0	-1	0	0
O=S(=O)(c1ccc(F)cc1)N1CC2CCCN2c2ccc(C(F)(F)F)cc21 (centres undefined)	-13	75*	0	3	0	0
COC(=O)Nc1sc2c(c1C(=O)NCc1ccco1)CCCC2	0	29	1	-1	-1	1
COc1ccc(NC(=O)Nc2cc3oc4ccccc4c3cc2OC)cc1	13*	43	0	1	7	3
Cc1ccoc1C(=O)Nc1ccc(CC(=O)O)cc1	2	73*	0	-6	0	-4
CC1CC(C)CN(S(=O)(=O)c2ccc3c(c2)oc(=O)n3CC(=O)N(C)Cc2ccccc2)C1 (centres undefined)	0	x	0	0	-1	-2

Screens (PubChem)
